Laboratory results from ChEMBL document CHEMBL1142221, “Nootropic alpha7 nicotinic receptor allosteric modulator derived from GABAA receptor modulators” (Proc Natl Acad Sci U S A, 2007).
Active and inactive are the calls of the source. The rule behind the calls is not given here.

What was measured:
[1] = target: T1, Neuronal acetylcholine receptor subunit alpha-7 (Homo sapiens, UniProt P36544); assay: Activation of human alpha-7 nAChR expressed in Xenopus oocytes assessed as modulation of nicotine-induced current by measuring ratio of I/Imax current by two-electrode voltage-clamp method; format: cell-based; conditions: Oocyte
Procedure, shortened: (§1)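 Oocytes injected with 0.005–50 ng mRNA per subunit (α4β2 and α3β4 at 1:1; α1β1γδ at 1:1:1:1; α7 and 5-HT3A single). Two-electrode voltage clamp at −70 mV, 3–14 days post-injection. Ca²⁺-free Ringer's with BaCl₂ replacing Ca²⁺ (pH 7.4) to limit Ca²⁺-activated Cl⁻ currents. Rapid linear-array application. Current expressed as I/I_max; concentration–effect data fit to a four-parameter logistic. For α7, agonist was fixed at EC₅.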

[2] = target: T1, Neuronal acetylcholine receptor subunit alpha-7; assay: Activation of human alpha-7 nAChR expressed in Xenopus oocytes assessed as modulation of nicotine-induced current by two-electrode voltage-clamp method; format: cell-based, Oocyte; procedure, shortened: as §1
[3] = target: T2, 5-hydroxytryptamine receptor 3A (Homo sapiens) (UniProt P46098); assay: Activity at human 5HT3A receptor expressed in Xenopus oocytes assessed as stimulation of […] current at 10 uM by two-electrode voltage-clamp method; format: cell-based; conditions: Oocyte; procedure, shortened: as §1
T2 sequence (whole entry): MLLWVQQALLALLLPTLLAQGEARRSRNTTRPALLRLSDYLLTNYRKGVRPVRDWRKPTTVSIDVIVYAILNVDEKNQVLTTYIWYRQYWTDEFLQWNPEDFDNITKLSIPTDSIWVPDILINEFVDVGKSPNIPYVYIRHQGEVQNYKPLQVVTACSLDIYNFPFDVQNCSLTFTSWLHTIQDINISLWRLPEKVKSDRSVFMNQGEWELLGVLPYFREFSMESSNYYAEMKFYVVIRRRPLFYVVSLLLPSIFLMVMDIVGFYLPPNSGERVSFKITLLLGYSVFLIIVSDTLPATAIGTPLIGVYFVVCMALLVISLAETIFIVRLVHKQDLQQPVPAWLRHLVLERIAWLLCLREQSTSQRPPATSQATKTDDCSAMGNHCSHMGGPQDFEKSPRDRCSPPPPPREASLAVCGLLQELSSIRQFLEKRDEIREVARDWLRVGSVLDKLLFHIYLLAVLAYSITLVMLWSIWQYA

[4] = target: T3, Neuronal acetylcholine receptor; alpha4/beta2 (Homo sapiens) (UniProt P17787+P43681); assay: Activation of human nAChR alpha-4-beta-2 expressed in Xenopus oocytes assessed as modulation of nicotine-induced current by measuring ratio of I/Imax current by two-electrode voltage-clamp method; format: cell-based; conditions: Oocyte; procedure, shortened: as §1
[5] = target: T4, GABA-A receptor; alpha-2/beta-3/gamma-2 (Homo sapiens, UniProt P18507+P28472+P47869); assay: Activation of human GABAA alpha-2-beta-3-gamma-2L receptor expressed in Xenopus oocytes assessed as modulation of GABA-induced current by two-electrode voltage-clamp method
T4 sequence (P18507 whole entry): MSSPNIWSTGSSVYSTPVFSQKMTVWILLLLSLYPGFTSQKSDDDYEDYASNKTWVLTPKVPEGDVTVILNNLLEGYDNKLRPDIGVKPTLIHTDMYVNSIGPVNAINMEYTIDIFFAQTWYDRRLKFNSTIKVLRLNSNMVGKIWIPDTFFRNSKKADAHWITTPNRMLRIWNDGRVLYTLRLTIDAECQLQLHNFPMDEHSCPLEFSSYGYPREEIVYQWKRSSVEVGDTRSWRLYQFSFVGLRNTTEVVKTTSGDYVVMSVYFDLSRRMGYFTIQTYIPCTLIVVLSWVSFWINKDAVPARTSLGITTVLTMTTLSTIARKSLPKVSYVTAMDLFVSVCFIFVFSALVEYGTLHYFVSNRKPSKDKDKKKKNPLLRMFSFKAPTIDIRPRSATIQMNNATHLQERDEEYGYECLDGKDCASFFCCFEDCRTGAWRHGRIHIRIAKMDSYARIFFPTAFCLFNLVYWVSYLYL
T4 sequence (P28472 whole entry): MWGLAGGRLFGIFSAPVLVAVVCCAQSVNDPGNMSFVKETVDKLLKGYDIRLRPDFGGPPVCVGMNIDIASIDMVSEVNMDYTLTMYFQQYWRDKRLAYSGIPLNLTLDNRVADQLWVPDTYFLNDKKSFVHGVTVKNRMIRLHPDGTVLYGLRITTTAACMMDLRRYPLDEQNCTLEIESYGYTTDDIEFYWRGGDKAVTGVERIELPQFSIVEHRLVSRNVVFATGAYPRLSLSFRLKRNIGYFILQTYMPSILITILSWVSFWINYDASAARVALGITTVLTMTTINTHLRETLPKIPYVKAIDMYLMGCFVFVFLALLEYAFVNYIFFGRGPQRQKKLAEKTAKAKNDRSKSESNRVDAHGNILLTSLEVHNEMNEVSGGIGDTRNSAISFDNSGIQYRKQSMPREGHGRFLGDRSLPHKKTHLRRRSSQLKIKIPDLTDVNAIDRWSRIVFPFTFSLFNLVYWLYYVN
T4 sequence (P47869 whole entry): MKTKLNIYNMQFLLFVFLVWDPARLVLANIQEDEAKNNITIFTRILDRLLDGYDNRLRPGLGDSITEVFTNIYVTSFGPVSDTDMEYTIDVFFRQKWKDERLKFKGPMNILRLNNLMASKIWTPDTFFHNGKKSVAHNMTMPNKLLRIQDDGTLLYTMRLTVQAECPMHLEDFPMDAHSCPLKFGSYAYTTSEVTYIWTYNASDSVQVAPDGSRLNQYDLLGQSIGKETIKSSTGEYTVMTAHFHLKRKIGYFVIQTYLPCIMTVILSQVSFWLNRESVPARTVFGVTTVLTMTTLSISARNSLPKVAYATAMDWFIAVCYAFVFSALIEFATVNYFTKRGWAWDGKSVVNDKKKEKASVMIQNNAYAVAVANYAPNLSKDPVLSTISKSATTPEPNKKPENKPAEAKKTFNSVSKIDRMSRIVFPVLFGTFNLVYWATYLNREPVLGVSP

[6] = target: GABA-A receptor; alpha-2/beta-3/gamma-2 (Homo sapiens) (UniProt P18507+P28472+P47869); assay: Activation of human GABAA alpha-2-beta-3-gamma-2L receptor expressed in Xenopus oocytes assessed as modulation of GABA-induced current by measuring ratio of I/Imax current by two-electrode voltage-clamp method; conditions: Oocyte
[7] = target: T3, Neuronal acetylcholine receptor; alpha4/beta2 (Homo sapiens); assay: Activity at human nAChR alpha4beta2 expressing Xenopus oocytes assessed as stimulation of nicotine-induced current at 10 uM by two-electrode voltage-clamp method; format: cell-based; conditions: Oocyte; procedure, shortened: as §1

T1 sequence (P36544 whole entry): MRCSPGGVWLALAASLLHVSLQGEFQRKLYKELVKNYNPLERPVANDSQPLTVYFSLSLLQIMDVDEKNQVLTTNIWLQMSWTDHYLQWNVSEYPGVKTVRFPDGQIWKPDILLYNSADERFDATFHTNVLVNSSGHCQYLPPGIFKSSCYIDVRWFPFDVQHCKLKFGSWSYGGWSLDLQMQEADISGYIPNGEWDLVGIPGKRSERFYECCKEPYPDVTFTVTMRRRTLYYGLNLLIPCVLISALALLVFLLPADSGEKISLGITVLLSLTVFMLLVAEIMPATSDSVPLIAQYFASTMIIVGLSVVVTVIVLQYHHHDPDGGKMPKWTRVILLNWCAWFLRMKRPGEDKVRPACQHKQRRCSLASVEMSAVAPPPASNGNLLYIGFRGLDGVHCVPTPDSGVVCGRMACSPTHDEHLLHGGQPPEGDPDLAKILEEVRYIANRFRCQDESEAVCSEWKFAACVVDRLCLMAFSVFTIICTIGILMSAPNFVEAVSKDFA

Ratio [1]: 0.86 | EC50 [2]: 1.8 µM | Activity [3]: inactive | Activity [4]: inactive | EC50 [5]: 0.2 µM | Ratio [6]: 0.93 | Activity [7]: inactive
Compound: CCOC(=O)/C(=C\Nc1ccc(OCC)cc1)C(=O)c1ccccc1Cl
